Each structure is given as a SMILES string. Values after ≈ are worked out from the molar mass of the structure shown.

The subject of one experiment is Radical scavenging activity. The experiment is described as follows: Antioxidant activity assessed as DPPH free radical scavenging activity at 50 ug by spectrophotometer. It counts as functional. The gist of the method:
(§1)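 DPPH radical scavenging measured spectrophotometrically by Blois's method at 50, 500 and 1000 µg. Absorbance read at 517 nm. Percent scavenging is the absorbance decrease at 517 nm relative to the absorbance of DPPH solution without test compound. L-ascorbic acid as standard.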
In general terms: Loss of DPPH colour is used to gauge radical scavenging.
For `COC(=O)[C@]12Cc3c([nH]c4ccccc34)[C@@H](c3ccccc3)N1[C@@H]1c3ccccc3OC[C@@H]1C2`, the Activity amounted to 28%.
Consider `O=C1O[C@H]([C@@H](O)CO)C(O)=C1O`, for which the Activity came to 95%.

In another experiment the test system is Bacillus subtilis. As to the kind of experiment: Antimicrobial activity against Bacillus subtilis at 25 ug/ml by agar diffusion assay. The format is functional. Put shortly:
(§2)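 Agar diffusion assay in duplicate against the human bacterial pathogens; tetracycline as reference control.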
On the technique in general: Agar diffusion results depend on both activity and mobility in agar.
For `COC(=O)[C@]12Cc3c([nH]c4ccccc34)[C@@H](c3ccccc3)N1[C@@H]1c3ccccc3OC[C@@H]1C2`, the inhibition zone (IZ) worked out at 9 mm.

A further experiment deals with Bacillus subtilis. The experiment is described as follows: Antimicrobial activity against Bacillus subtilis at 50 ug/ml by agar diffusion assay. It counts as functional. The gist of the method: as §2
As to `COC(=O)[C@]12Cc3c([nH]c4ccccc34)[C@@H](c3ccccc3)N1[C@@H]1c3ccccc3OC[C@@H]1C2`, the inhibition zone (IZ) came out at 11 mm.

Another experiment has as its system Bacillus subtilis. The experiment is described as follows: Antimicrobial activity against Bacillus subtilis at 75 ug/ml by agar diffusion assay. It counts as functional. Put shortly: as §2
`COC(=O)[C@]12Cc3c([nH]c4ccccc34)[C@@H](c3ccccc3)N1[C@@H]1c3ccccc3OC[C@@H]1C2` displayed an inhibition zone (IZ) of 20 mm.

The subject of the next experiment is Bacillus subtilis. The experiment is described as follows: Antimicrobial activity against Bacillus subtilis at 100 ug/ml by agar diffusion assay. It counts as functional. Put shortly:
as §2
As to `COC(=O)[C@]12Cc3c([nH]c4ccccc34)[C@@H](c3ccccc3)N1[C@@H]1c3ccccc3OC[C@@H]1C2`, the inhibition zone (IZ) is 25 mm.

The subject of another experiment is Staphylococcus aureus. The experiment is described as follows: Antimicrobial activity against Staphylococcus aureus at 25 ug/ml by agar diffusion assay. It counts as functional. The gist of the method: as §2
`COC(=O)[C@]12Cc3c([nH]c4ccccc34)[C@@H](c3ccccc3)N1[C@@H]1c3ccccc3OC[C@@H]1C2` yielded an inhibition zone (IZ) of 9 mm.

A further experiment deals with Staphylococcus aureus. As to the kind of experiment: Antimicrobial activity against Staphylococcus aureus at 50 ug/ml by agar diffusion assay. It counts as functional. The gist of the method: as §2
The molecule `COC(=O)[C@]12Cc3c([nH]c4ccccc34)[C@@H](c3ccccc3)N1[C@@H]1c3ccccc3OC[C@@H]1C2` gave an inhibition zone (IZ) of 11 mm.

Another experiment relates to Staphylococcus aureus. As to the kind of experiment: Antimicrobial activity against Staphylococcus aureus at 75 ug/ml by agar diffusion assay. The format is functional. The gist of the method: as §2
`COC(=O)[C@]12Cc3c([nH]c4ccccc34)[C@@H](c3ccccc3)N1[C@@H]1c3ccccc3OC[C@@H]1C2` returned an inhibition zone (IZ) of 18 mm.

The test system of another experiment is Staphylococcus aureus. The experiment is described as follows: Antimicrobial activity against Staphylococcus aureus at 100 ug/ml by agar diffusion assay. The format is functional. Put shortly:
as §2
Regarding `COC(=O)[C@]12Cc3c([nH]c4ccccc34)[C@@H](c3ccccc3)N1[C@@H]1c3ccccc3OC[C@@H]1C2`, the inhibition zone (IZ) worked out at 25 mm.

The test system of another experiment is Pseudomonas aeruginosa. The experiment is described as follows: Antimicrobial activity against Pseudomonas aeruginosa at 25 ug/ml by agar diffusion assay. The format is functional. The gist of the method: as §2
Molecule `COC(=O)[C@]12Cc3c([nH]c4ccccc34)[C@@H](c3ccccc3)N1[C@@H]1c3ccccc3OC[C@@H]1C2` displayed an inhibition zone (IZ) of 9 mm.

Another experiment relates to Pseudomonas aeruginosa. The experiment is described as follows: Antimicrobial activity against Pseudomonas aeruginosa at 50 ug/ml by agar diffusion assay. The format is functional. Put shortly: as §2
Turning to `COC(=O)[C@]12Cc3c([nH]c4ccccc34)[C@@H](c3ccccc3)N1[C@@H]1c3ccccc3OC[C@@H]1C2`, the inhibition zone (IZ) is 12 mm.

For a further experiment, the system named is Pseudomonas aeruginosa. As to the kind of experiment: Antimicrobial activity against Pseudomonas aeruginosa at 75 ug/ml by agar diffusion assay. The format is functional. The gist of the method:
as §2
`COC(=O)[C@]12Cc3c([nH]c4ccccc34)[C@@H](c3ccccc3)N1[C@@H]1c3ccccc3OC[C@@H]1C2`: the inhibition zone (IZ) was 20 mm.

The test system of another experiment is Pseudomonas aeruginosa. The experiment is described as follows: Antimicrobial activity against Pseudomonas aeruginosa at 100 ug/ml by agar diffusion assay. It counts as functional. The gist of the method: as §2
`COC(=O)[C@]12Cc3c([nH]c4ccccc34)[C@@H](c3ccccc3)N1[C@@H]1c3ccccc3OC[C@@H]1C2` had an inhibition zone (IZ) of 24 mm.

Another experiment relates to Klebsiella pneumoniae. As to the kind of experiment: Antimicrobial activity against Klebsiella pneumoniae at 25 ug/ml by agar diffusion assay. It counts as functional. Put shortly:
as §2
In turn, `COC(=O)[C@]12Cc3c([nH]c4ccccc34)[C@@H](c3ccccc3)N1[C@@H]1c3ccccc3OC[C@@H]1C2` registered an inhibition zone (IZ) of 9 mm.

A further experiment deals with Klebsiella pneumoniae. The experiment is described as follows: Antimicrobial activity against Klebsiella pneumoniae at 50 ug/ml by agar diffusion assay. The format is functional. Put shortly:
as §2
In the case of `COC(=O)[C@]12Cc3c([nH]c4ccccc34)[C@@H](c3ccccc3)N1[C@@H]1c3ccccc3OC[C@@H]1C2`, the inhibition zone (IZ) was determined as 11 mm.

The subject of the next experiment is Klebsiella pneumoniae. As to the kind of experiment: Antimicrobial activity against Klebsiella pneumoniae at 75 ug/ml by agar diffusion assay. The format is functional. Put shortly:
as §2
`COC(=O)[C@]12Cc3c([nH]c4ccccc34)[C@@H](c3ccccc3)N1[C@@H]1c3ccccc3OC[C@@H]1C2`: the inhibition zone (IZ) was 19 mm.

In another experiment the test system is Klebsiella pneumoniae. The experiment is described as follows: Antimicrobial activity against Klebsiella pneumoniae at 100 ug/ml by agar diffusion assay. It counts as functional. The gist of the method:
as §2
`COC(=O)[C@]12Cc3c([nH]c4ccccc34)[C@@H](c3ccccc3)N1[C@@H]1c3ccccc3OC[C@@H]1C2` registered an inhibition zone (IZ) of 26 mm.

For another experiment, the system named is Fusarium oxysporum. As to the kind of experiment: Antifungal activity against Fusarium oxysporum. The format is functional. The gist of the method:
(§3)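 Agar diffusion assay in duplicate against the plant fungal pathogens; read-out as minimum inhibitory concentration (MIC); carbendazim as reference control.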
As a reminder, the MIC is the lowest concentration found to suppress growth. Turning to `COC(=O)[C@]12Cc3c([nH]c4ccccc34)[C@@H](c3ccccc3)N1[C@@H]1c3ccccc3OC[C@@H]1C2`, the MIC is 30 µg/mL (≈ 66.6 µM).

The subject of another experiment is Macrophomina phaseolina. As to the kind of experiment: Antifungal activity against Macrophomina phaseolina. The format is functional. Put shortly: as §3
In turn, `COC(=O)[C@]12Cc3c([nH]c4ccccc34)[C@@H](c3ccccc3)N1[C@@H]1c3ccccc3OC[C@@H]1C2` yielded a minimal inhibitory concentration (MIC) of 40 µg/mL (≈ 88.8 µM).

In the next experiment the test system is Radical scavenging activity. As to the kind of experiment: Antioxidant activity assessed as DPPH free radical scavenging activity at 500 ug by spectrophotometer. It counts as functional. The gist of the method:
as §1
Turning to `COC(=O)[C@]12Cc3c([nH]c4ccccc34)[C@@H](c3ccccc3)N1[C@@H]1c3ccccc3OC[C@@H]1C2`, the Activity is 53%.
The same measure, in the same setting: as for `O=C1O[C@H]([C@@H](O)CO)C(O)=C1O`, the figure is 97%.

The subject of a further experiment is Radical scavenging activity. The experiment is described as follows: Antioxidant activity assessed as DPPH free radical scavenging activity at 1000 ug by spectrophotometer. It counts as functional. Put shortly: as §1
Consider `COC(=O)[C@]12Cc3c([nH]c4ccccc34)[C@@H](c3ccccc3)N1[C@@H]1c3ccccc3OC[C@@H]1C2`, for which the Activity is 70%.
On the same count and under the same terms, with `O=C1O[C@H]([C@@H](O)CO)C(O)=C1O` the figure was 99%.

For the origin of these results see ChEMBL document CHEMBL1944603, “An efficient synthesis of highly functionalized novel chromeno[4,3-b]pyrroles and indolizino[6,7-b]indoles as potent antimicrobial and antioxidant agents” (2012).
